Only some compounds are listed: those with a hit (about 2.6% of all), similar ones and a draw of the others.
GSIS activator: GLuc luminescence reporter in INS-1E cells, primary screen for activators of glucose-dependent secretion of insulin; activation, % at 16.6 µM; INS-1E GLuc reporter insulin secretion, 2-3 h; AID 743287, 2014; 370,000 compounds, 0.61% hits;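 active = lowest replicate activation of at least 40%, so every replicate reaches that level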;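 also: 0% = median of neutral control wells and 100% = median of IBMX positive control wells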
RAD54 branch: inhibitors of human RAD54 branch migration, primary screen, biochemical, fluorescence, single point. AID 602329, 2012. inhibition, % at 10.4 µM. 360,000 compounds, 0.14% hits. RAD54 Holliday junction branch migration, FAM/BHQ fluorescence;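 active = mean normalized replicate activity at least 40 and at least half of replicates scoring 40 or more; inconclusive = only one of the two criteria met; inactive = mean below 40 and under half of replicates reaching 40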;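 also: 0% = median of neutral control wells and 100% = median of positive control wells; inhibitors cause a drop in the FAM fluorescence signal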
rRNA inh HTS: reduced GFP signal of wild-type E. coli, primary screen, bacterial rRNA inhibitor project, GFP/RFP fluorescence, OD600, single point | AID 720706, 2013 | GFP signal change (wild-type ribosome), % (no concentration beside the values) | E. coli WT GFP vs humanized-ribosome RFP mutants, 24 h; stronger effect = lower value; DMSO median 0, no signal -100 | 350,000 compounds, 1.6% hits;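 active = significant combined selectivity score with lowered wild-type GFP, culture density cut under 30%, mutant RFP and density less affected; inactive = any of these conditions unmet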
MLL AF4-AF9 inh: inhibitors of AF4 peptide binding to AF9, primary screen, biochemical, AlphaScreen, biotin-AF4 peptide, FLAG-AF9, single point | Protein AF-9 (Homo sapiens), P42568 | inhibition, % at 10 µM | 350,000 compounds, 0.47% hits;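 active = every replicate reaching a set inhibition limit, whatever the replicate mean, cut at about 25% in these data; inconclusive = mean inhibition reaches that limit but some replicates miss it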;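 also: 0% = plate neutral control median and 100% = total signal loss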
RAD52 inh: RAD52 DNA annealing inhibitors, primary screen, biochemical, FRET, single point, set 2 | recombinant RAD52 DNA annealing, FRET fluorescence | 360,000 compounds, 0.46% hits | DNA repair protein RAD52 homolog (Homo sapiens), P43351 | inhibition, % at 18.7 µM;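 active = every replicate showing at least 50% inhibition; inconclusive = mean inhibition at least 50% but not in every replicate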
Target sequence (P43351 whole entry, looked up): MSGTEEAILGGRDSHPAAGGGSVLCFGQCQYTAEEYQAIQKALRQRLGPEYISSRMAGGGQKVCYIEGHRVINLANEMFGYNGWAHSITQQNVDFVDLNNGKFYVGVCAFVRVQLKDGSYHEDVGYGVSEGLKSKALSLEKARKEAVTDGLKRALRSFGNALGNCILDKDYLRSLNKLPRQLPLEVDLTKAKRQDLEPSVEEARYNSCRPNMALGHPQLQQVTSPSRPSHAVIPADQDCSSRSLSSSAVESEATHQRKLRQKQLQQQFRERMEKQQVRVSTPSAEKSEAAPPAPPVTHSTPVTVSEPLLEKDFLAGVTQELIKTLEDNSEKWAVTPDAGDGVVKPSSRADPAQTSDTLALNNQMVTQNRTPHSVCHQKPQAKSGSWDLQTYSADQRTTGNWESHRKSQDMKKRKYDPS
E-selectin induc: E-selectin induction in HUVECs, primary screen, imaging, HUVEC, immunofluorescence imaging, single point | AID 686992, 2013 | normalized: neutral wells 0, TNF-alpha wells 100 | activation, % at 7.58 µM | 260,000 compounds, 0.37% hits | P16581;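 active = mean E-selectin-positive cell signal at least 10% of the positive control, reached in at least 60% of replicates, without over 20% cell loss; inconclusive = no rule given, readout overlaps actives, possibly toxicity-flagged; inactive = the rest, including those meeting only one limit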
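Assay system: HUVEC primary endothelial cells. Input: 3,000 HUVEC seeded per well. Doses: one compound dose added by pin transfer. Read-out basis: % PE-positive cells. Benchmarks: TNF-alpha high, DMSO low. Detection: immunofluorescence imaging. Buffer or medium: EGM-2, gelatin.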
Active calls of the source: *; ? = inconclusive; nt = not tested or not shown.

SMILES | GSIS activator | RAD54 branch | rRNA inh HTS | MLL AF4-AF9 inh | RAD52 inh | E-selectin induc
O=C1NC(=Nc2cccc(O)c2)S/C1=C\c1cccnc1 | 20 | nt | 10 | 5 | -20 | 0
S=c1[nH]cnc2scc(-c3ccc(Cl)cc3)c12 | 3 | -10 | -51* | -3 | -18 | 0
C[C@@H]1CN([C@H](C)CO)C(=O)c2cc(C#Cc3ccccc3F)cnc2O[C@H]1CN(C)S(=O)(=O)c1ccccc1F | -11 | -4 | -2 | -1 | -10 | 1
C#CCOCCOCCOCCNc1nc(N2CCOCC2)nc(N2CCN(C(=O)[C@H](CCCCN)n3cc(CN)nn3)CC2)n1 | 21 | -9 | 16 | 32* | 9 | 0
CCCc1nc(SCC(=O)c2ccccc2)c2c(=O)n(C)c(=O)n(C)c2n1 | 8 | 4 | 2 | -16 | -10 | 1
CCOC(=O)c1ccc(N(C(=O)c2ccco2)C(C(=O)NC2CCCCC2)c2ccncc2)cc1 (stereo unspecified) | 2 | -5 | 4 | 2 | -19 | 35*
O=C(Cc1c(Cl)cccc1Cl)Nc1cccc(S(=O)(=O)N2CCOCC2)c1 | -21 | nt | -23* | -1 | -14 | 5
CCCN1C[C@H](C)[C@H](OC)CN(C)C(=O)c2cc(NC(=O)Nc3cccc(OC)c3)ccc2OC[C@H]1C | 9 | nt | 1 | nt | nt | 0
COc1ccccc1-c1cnc2c(c1)C(=O)N([C@@H](C)CO)C[C@@H](C)[C@@H](CN(C)CC1CCOCC1)O2 | 14 | -1 | 0 | 0 | -3 | 0
C[C@H]1CN([C@@H](C)CO)C(=O)c2cc(N(C)C)ccc2O[C@@H]1CN(C)Cc1ccc(-c2ccccc2)cc1 | -5 | -16 | -1 | 40* | 10 | nt
Cc1cc(N2CCN(C)CC2)nc2ccc(NC(=O)c3ccc(Br)o3)cc12 | nt | 14 | nt | nt | nt | nt
C/C=C/c1ccc([C@H]2[C@@H](CO)N3CCCCN(S(=O)(=O)c4ccc(OC)cc4)C[C@H]23)cc1 | -9 | -5 | -56 | 6 | 60* | 2
CCN(CC)CCOC(=O)/C=C/c1ccccc1 | nt | nt | 9 | -3 | 9 | nt
O=[N+]([O-])c1cccc(/C(=N/N=C/c2ccccc2Br)C23CN4CN(CN(C4)C2)C3)c1 | nt | -8 | nt | nt | nt | nt
Cn1c(N)c(C(=O)COC(=O)Cc2ccc(Cl)c(Cl)c2)c(=O)n(C)c1=O | -27 | -1 | -35* | -1 | -19 | nt
O=S(=O)(Nc1ccn(-c2ccccc2)n1)c1ccc(Br)cc1 | 16 | 4 | -46* | 3 | -91 | nt
C[C@H]1CCCCO[C@H](CN(C)CC2CC2)[C@@H](C)CN([C@@H](C)CO)C(=O)c2cc(NC(=O)Nc3ccc4c(c3)OCO4)ccc2O1 | -8 | 10 | 3 | 35* | 36 | 4
COc1ccc(C)cc1NC(=O)c1nn(C)cc1Br | -22 | -1 | -15* | 8 | -1 | 0
C[C@H]1CCCCO[C@@H](CN(C)C)[C@@H](C)CN([C@@H](C)CO)C(=O)c2cc(NS(C)(=O)=O)ccc2O1 | 27 | -1 | 4 | -1 | -13 | 0
CC(=O)N1CC(=O)N2[C@H](CO)[C@@H](c3ccc(-c4ccc(C#N)cc4)cc3)[C@H]2C1 | 2 | nt | 0 | -2 | -15 | 0
O=C(Nc1ccc2nc3n(c(=O)c2c1)CCCCC3)c1cc([N+](=O)[O-])ccc1F | 9 | 4 | -9 | 6 | -3 | nt
COc1ccccc1-c1cn(CC[C@H]2CC[C@H](NC(=O)C3CC3)[C@H](CO)O2)nn1 | -3 | 2 | 1 | 5 | -4 | 0
O=C(Nc1ccc2c(c1)[C@H]1C[C@@H](CC(=O)N3CCOCC3)O[C@@H](CO)[C@H]1O2)Nc1ccccc1F | 16 | 7 | 4 | 1 | -3 | 0
COc1ccc(S(=O)(=O)N(C)C[C@H]2Oc3ccc(NS(=O)(=O)c4ccc(C)cc4)cc3C(=O)N([C@H](C)CO)C[C@H]2C)cc1 | -26 | nt | -4 | 1 | 14 | 7

From PubChem
